Legend:
[1] = Bioavailability as maximal plasma concentration in rats after 10 mg/kg oral dose; assay type: ADME, organism-based; parameters: dose 10 mg/kg, route oral; details: rat
MT2 [2] = assay: Concentration which reduced the concentration of HIV viral RNA by 90% from the level measured in an untreated infected culture; assay type: functional; details: Homo sapiens
How it was run: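 MT-2 cells infected with HIV-1 RF. Uninfected cells preincubated 30 min with serial dilutions of compound in culture medium, then virus added; cultured 3 days at 37 °C, 5% CO₂. Lysed cells assayed for HIV RNA by microtiter plate hybridization. IC90 = concentration lowering viral RNA 90% versus untreated infected culture.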

MT2 [3] = assay: Cytotoxicity was determined by 50% reduction in the number of viable MT2 cells with HIV-1RF; assay type: functional; details: Homo sapiens, read-out: TC50 (the source's name)
How it was run: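 TC50 taken as concentration giving 50% fewer viable cells, with viability read by tetrazolium dye metabolism.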

[4] = target: Human immunodeficiency virus type 1 protease (Human immunodeficiency virus 1, UniProt Q72874); assay: Inhibition of HIV protease, measured by assaying the cleavage of a fluorescent peptide substrate using HPLC
[5] = Bioavailability as maximal plasma concentration in dogs after 2.5 mg/kg oral dose; assay type: ADME, organism-based, Canis lupus familiaris; parameters: dose 2.5 mg/kg, route oral; details: dog

Row | SMILES | Cmax [1] [nM] | IC90 (MT2 [2]) [nM] | CC50 (MT2 [3]) [µM] | Ki [4] [nM] | Cmax [5] [nM]
1 | CC(=O)c1cccc(CN2C(=O)N(Cc3cccc(C(C)=O)c3)[C@H](Cc3ccccc3)[C@H](O)[C@@H](O)[C@H]2Cc2ccccc2)c1 | 500 | 39 | 20 | 0.06 | –
2 | O=C1N(Cc2cccc(-c3c[nH]cn3)c2)[C@H](Cc2ccccc2)[C@H](O)[C@@H](O)[C@@H](Cc2ccccc2)N1Cc1cccc(-c2c[nH]cn2)c1 | < 42 | 84 | 8.8 | 0.19 | –
3 | CCC(=O)c1cccc(CN2C(=O)N(Cc3cccc(C(=O)CC)c3)[C@H](Cc3ccccc3)[C@H](O)[C@@H](O)[C@H]2Cc2ccccc2)c1 | – | 142 | > 80 | 0.21 | –
4 | O=C1N[C@H](Cc2ccccc2)[C@H](O)[C@@H](O)[C@@H](Cc2ccccc2)N1Cc1cccc(-c2cc[nH]n2)c1 | 780 | 67 | 21 | 0.26 | –
5 | O=C1N(Cc2cccc(C(=O)C(F)(F)F)c2)[C@H](Cc2ccccc2)[C@H](O)[C@@H](O)[C@@H](Cc2ccccc2)N1Cc1cccc(C(=O)C(F)(F)F)c1 | – | 33 | 5.4 | 0.037 | –
6 | CCC/C(=N/O)c1cccc(CN2C(=O)N(Cc3cccc(/C(CCC)=N/O)c3)[C@H](Cc3ccccc3)[C@H](O)[C@@H](O)[C@H]2Cc2ccccc2)c1 | – | 64 | 3.7 | 0.031 | –
7 | O=C1N(Cc2cccc(-c3nc[nH]n3)c2)[C@H](Cc2ccccc2)[C@H](O)[C@@H](O)[C@@H](Cc2ccccc2)N1Cc1cccc(-c2nc[nH]n2)c1 | – | 128 | 53 | 0.052 | –
8 | O=C1N(Cc2cccc(/C(=N/O)C(F)(F)F)c2)[C@H](Cc2ccccc2)[C@H](O)[C@@H](O)[C@@H](Cc2ccccc2)N1Cc1cccc(/C(=N\O)C(F)(F)F)c1 | – | 714 | 14 | 3.9 | –
9 | O=Cc1cccc(CN2C(=O)N(Cc3cccc(C=O)c3)[C@H](Cc3ccccc3)[C@H](O)[C@@H](O)[C@H]2Cc2ccccc2)c1 | 260 | 36 | 19 | 0.44 | –
10 | O=C1N(Cc2cccc(CO)c2)[C@H](Cc2ccccc2)[C@H](O)[C@@H](O)[C@@H](Cc2ccccc2)N1Cc1cccc(-c2cc[nH]n2)c1 | 110 | 234 | 20 | 0.16 | –
11 | O=C1N(Cc2cccc(-c3nnn[nH]3)c2)[C@H](Cc2ccccc2)[C@H](O)[C@@H](O)[C@@H](Cc2ccccc2)N1Cc1cccc(-c2nnn[nH]2)c1 | – | > 70000 | 78 | 6.6 | –
12 | CC/C(=N/O)c1cccc(CN2C(=O)N(Cc3cccc(/C(CC)=N/O)c3)[C@H](Cc3ccccc3)[C@H](O)[C@@H](O)[C@H]2Cc2ccccc2)c1 | – | 7 | 5 | 0.031 | –
13 | CC(C)(C)C(=O)c1cccc(CN2C(=O)N(Cc3cccc(C(=O)C(C)(C)C)c3)[C@H](Cc3ccccc3)[C@H](O)[C@@H](O)[C@H]2Cc2ccccc2)c1 | – | – | – | 3.6 | –
14 | CCCC(=O)c1cccc(CN2C(=O)N(Cc3cccc(C(=O)CCC)c3)[C@H](Cc3ccccc3)[C@H](O)[C@@H](O)[C@H]2Cc2ccccc2)c1 | – | 1440 | > 77 | 1.4 | –
15 | O=C1N(Cc2cccc(-c3cn[nH]c3)c2)[C@H](Cc2ccccc2)[C@H](O)[C@@H](O)[C@@H](Cc2ccccc2)N1Cc1cccc(-c2cn[nH]c2)c1 | 75 | 32 | 1.4 | 0.62 | –
16 | O=C(NCCN1CCOCC1)c1cccc(CN2C(=O)N(Cc3cccc(-c4cc[nH]n4)c3)[C@H](Cc3ccccc3)[C@H](O)[C@@H](O)[C@H]2Cc2ccccc2)c1 | – | 128 | 43 | 0.052 | –
17 | O=C1N(Cc2cccc(/C=N\O)c2)[C@H](Cc2ccccc2)[C@H](O)[C@@H](O)[C@@H](Cc2ccccc2)N1Cc1cccc(/C=N/O)c1 | 300 | 5 | 16 | 0.01 | –
18 | O=C1N(Cc2cccc(-c3cc[nH]n3)c2)[C@H](Cc2ccccc2)[C@H](O)[C@@H](O)[C@@H](Cc2ccccc2)N1Cc1cccc(-c2cc[nH]n2)c1 | 68 | 20 | 4.2 | 0.027 | –
19 | C/C(=N/O)c1cccc(CN2C(=O)N(Cc3cccc(/C(C)=N/O)c3)[C@H](Cc3ccccc3)[C@H](O)[C@@H](O)[C@H]2Cc2ccccc2)c1 | 60 | 2 | 81 | 0.018 | –
20 | O=C1N(Cc2cccc(-c3ncc[nH]3)c2)[C@H](Cc2ccccc2)[C@H](O)[C@@H](O)[C@@H](Cc2ccccc2)N1Cc1cccc(-c2ncc[nH]2)c1 | – | 234 | 78 | 0.16 | –
21 | O=C1N(Cc2cccc(-c3c[nH]nn3)c2)[C@H](Cc2ccccc2)[C@H](O)[C@@H](O)[C@@H](Cc2ccccc2)N1Cc1cccc(-c2c[nH]nn2)c1 | – | 94 | 47 | 0.17 | –
22 | Nc1cccc(CN2C(=O)N(Cc3cccc(-c4cc[nH]n4)c3)[C@H](Cc3ccccc3)[C@H](O)[C@@H](O)[C@H]2Cc2ccccc2)c1 | – | 27 | 6.8 | 0.035 | 850
23 | O=C1N(Cc2cccnc2)[C@H](Cc2ccccc2)[C@H](O)[C@@H](O)[C@@H](Cc2ccccc2)N1Cc1cccc(-c2cc[nH]n2)c1 | – | 94 | 6.3 | 0.17 | –
24 | O=C1N(Cc2ccc(O)cc2)[C@H](Cc2ccccc2)[C@H](O)[C@@H](O)[C@@H](Cc2ccccc2)N1Cc1cccc(-c2cc[nH]n2)c1 | – | 30 | 4.8 | 0.021 | –
25 | COC(=O)c1cccc(CN2C(=O)N(Cc3cccc(-c4cc[nH]n4)c3)[C@H](Cc3ccccc3)[C@H](O)[C@@H](O)[C@H]2Cc2ccccc2)c1 | 320 | 32 | 5.7 | 0.14 | –
26 | Nc1cccc(CN2C(=O)N(Cc3cccc(N)c3)[C@H](Cc3ccccc3)[C@H](O)[C@@H](O)[C@H]2Cc2ccccc2)c1 [MOZENAVIR] | 2250 | – | – | – | –
